Compounds with a hit are over-represented: about 3.5% of the library has one in this group of screens.
MrgX1 antagonist: antagonists of human MrgX1 receptor, primary screen, HEK293 cells, Fluo-4 calcium flux; BAM8-22 antagonism; hits give low values; actives 1.3% (n = 310,000); B-score at 10 µM;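 active = calcium-response B-score plate-corrected more than 3 library SD below zero, starting fluorescence within 5 deviations, no agonist response on first addition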;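 note: peak minus trough fluorescence over baseline after final BAM8-22 challenge near maximal dose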
Target sequence (Q96LB2 whole entry, looked up): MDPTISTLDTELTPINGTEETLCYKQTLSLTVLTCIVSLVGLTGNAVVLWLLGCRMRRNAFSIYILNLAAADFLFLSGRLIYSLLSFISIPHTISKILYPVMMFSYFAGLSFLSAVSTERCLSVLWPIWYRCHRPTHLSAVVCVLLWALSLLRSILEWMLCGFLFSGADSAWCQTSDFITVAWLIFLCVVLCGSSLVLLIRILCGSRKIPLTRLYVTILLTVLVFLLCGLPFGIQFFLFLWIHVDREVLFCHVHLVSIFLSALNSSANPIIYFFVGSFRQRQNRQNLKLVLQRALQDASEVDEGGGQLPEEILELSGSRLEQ
RGS4 block: RGS4 inhibitors, primary screen, cell-based, HEK293 M3R inducible RGS4, calcium flux | Regulator of G-protein signaling 4 (Homo sapiens), P49798 | Fluo-4 calcium flux; hits give high values; triggered by carbachol at its EC20 | B-score at 10 µM | actives 0.45% (n = 310,000) | AID 463165, 2010;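 active = B-score, a plate-corrected calcium signal, over three deviations above library mean, with baseline fluorescence within five deviations of library mean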;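 note: RGS4 expression induced by doxycycline in cells with stable M3 receptor; B-score is computed from the integrated fluorescence ratio over baseline after carbachol; higher B-score means a larger calcium signal and so more RGS4 inhibition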
Target sequence (P49798 whole entry, looked up): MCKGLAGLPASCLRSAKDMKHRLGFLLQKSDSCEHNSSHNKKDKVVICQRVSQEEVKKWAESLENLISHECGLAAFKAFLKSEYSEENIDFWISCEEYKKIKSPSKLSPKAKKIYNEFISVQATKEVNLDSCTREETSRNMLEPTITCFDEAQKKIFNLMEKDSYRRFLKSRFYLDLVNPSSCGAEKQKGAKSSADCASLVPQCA
RGS4 pot: RGS4 potentiators or activators, primary screen, cell-based, HEK293 M3R inducible RGS4, calcium flux; AID 463111, 2010; carbachol calcium flux Fluo4; hits give low values; actives 0.92% (n = 310,000); B-score at 10 µM;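 active = B-score of the integrated calcium signal more than 4 SD below the library mean, with starting fluorescence not abnormally high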;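 note: negative B-score means reduced calcium response which marks RGS4 activation or potentiation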
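Detection: kinetic calcium fluorescence imaging with Fluo4-AM dye, 2 µM / Material: HEK293 cells with stable M3R and inducible RGS4 / Schedule: recording 10 s baseline at 1 Hz, 100 s post-agonist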
MrgX1 ag: agonists of human MrgX1 receptor, primary screen, HEK293 cells, Fluo-4 calcium flux. Fluo-4 calcium fluorescence, agonist mode; hits give high values. B-score at 10 µM. actives 0.44% (n = 310,000);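 active = calcium response B-score plate-corrected fluorescence ratio at least 3 library SD, with starting fluorescence B-score inside 5 SD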
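Material – MrgX1-expressing HEK293 cells · Input – 15,000 cells seeded per well · Dosing – compound as first of three additions · Times – overnight seeding, then 1 h dark dye loading · Measured by – kinetic Fluo-4 NW fluorescence of intracellular calcium · Read-out – B-scored fluorescence response ratio · Benchmarks – positive and negative control wells on each plate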
MrgX1 allo act: positive allosteric modulators of MrgX1, primary screen, HEK293 cells, Fluo-4 calcium flux; Mas-related G-protein coupled receptor member X1 (Homo sapiens), Q96LB2; FDSS; hits give high values; B-score at 10 µM; actives 0.63% (n = 310,000);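 active = plate-corrected calcium response at least 3 library SD above typical, normal starting fluorescence, not activating the receptor alone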;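 note: compound read alongside a low EC10 to EC30 dose of BAM8-22 agonist; peak minus trough fluorescence over baseline measured at the second addition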
MrgX1 antag conf: MrgX1 receptor antagonists, duplicate retest, confirmation, HEK293 cells, Fluo-4 calcium flux. shares compounds with MrgX1 antagonist. BAM8-22 calcium flux; hits give low values. remaining BAM8-22 calcium response % of control (hits give low values), % at 10 µM. actives 19% (n = 2,300). AID 602420, 2012;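 active = remaining agonist calcium response no higher than 100% minus 3 SD of agonist-only control wells, with starting fluorescence near control levels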;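 note: agonist BAM8-22 given at a near maximal EC90 to ECmax level; peak minus minimum fluorescence divided by baseline after agonist addition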
HEK293 Ca flux: nonspecific calcium signal in parental HEK293, confirmation, counter-screen for MrgX1 antagonist project, parental HEK293 cells, Fluo-4 calcium flux; shares compounds with MrgX1 antagonist; Fluo-4 calcium fluorescence, FDSS; fluorescence ratio F(max-min)/F0 at 10 µM; actives 2% (n = 4,000);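 active = duplicate-averaged calcium fluorescence ratio at least three times the standard deviation of buffer wells, a nonspecific response in parental cells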
HEK293 Ca counter: calcium response in parental HEK293 cells, primary screen, counter-screen for MrgX1 allosteric activator project, cell-based, Fluo-4 calcium flux, duplicate. shares compounds with MrgX1 antagonist. actives 0.4% (n = 4,000). AID 624114, 2012. fluorescence ratio F(max-min)/F0 at 10 µM. Fluo-4 fluorescence ratio; hits give high values;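 active = calcium fluorescence ratio, averaged over duplicates, at least 3 SD of the buffer-well ratio, meaning a nonspecific response in receptor-free cells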;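 note: untransfected parental HEK293 lacking MrgX1 used as counterscreen for MrgX1 allosteric activators; fluorescence change taken during the second addition on a kinetic imager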
HEK293 Ca cntr2: calcium response in parental HEK293 cells, primary screen, counter-screen for MrgX1 agonist project, cell-based, Fluo-4 calcium flux, duplicate, agonist mode; shares compounds with MrgX1 antagonist; Fluo-4 calcium fluorescence (FDSS); hits give high values; fluorescence ratio F(max-min)/F0 at 10 µM; actives 8.7% (n = 4,000);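 active = calcium fluorescence ratio at least three times the spread of buffer wells, meaning a non-specific response in parental cells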
* marks the source's active call; other numbers are inactive results; i = inactive; . = no result given.

SMILES	MrgX1 antagonist	RGS4 block	RGS4 pot	MrgX1 ag	MrgX1 allo act	MrgX1 antag conf	HEK293 Ca flux	HEK293 Ca counter	HEK293 Ca cntr2
Cc1ccc(F)cc1CNC(=O)C1CCC(=O)N(CC2CCCCC2)C1 (centres undefined)	i	i	i	i	i	.	.	.	.
Cc1cccc(-c2nc(CSc3nc4c(c(=O)[nH]3)CCC4)c(C)o2)c1	-8.42*	i	i	i	i	81.5%*	i	i	i
O=C(NCC1CCCN1S(=O)(=O)c1cccs1)c1ccccc1 (centres undefined)	i	i	i	i	i	.	.	.	.
Cc1ccc2nc3sc(C(=O)N4CCCc5ccccc54)c(N)c3cc2c1	-5.74*	i	i	i	i	i	0.577*	i	i
COc1cccc(COC(=O)c2c(C)nn(-c3ccccc3)c2Cl)c1OC	i	i	i	i	i	.	.	.	.
Cc1ccsc1C(=O)NNC(=O)CCN1CCN(c2ccccc2)CC1	i	i	i	i	i	.	.	.	.
CCOC(=O)c1c(C)[nH]c(C)c1C(=O)CSc1nc2ccccc2c(=O)n1-c1ccc(F)cc1	-5.26*	i	i	i	i	82.5%*	i	i	i
CC(=O)Nc1n[nH]c(-c2ccc(C)cc2)c1C	-5.39*	i	i	i	i	i	i	i	i
Cc1cc(NS(=O)(=O)c2ccc(NC(=O)CCCOc3ccccc3C)cc2)nc(C)n1	i	i	i	i	i	.	.	.	.
CCNC(=O)c1ccccc1SCc1ccccc1	i	i	i	i	i	.	.	.	.
CCOc1ccc(N(CC(=O)NCc2ccccc2C)S(C)(=O)=O)cc1	i	i	i	i	i	.	.	.	.
Cn1c(CNC(=O)CNS(=O)(=O)c2ccc(Br)cc2)cc(=O)n(C)c1=O	i	i	i	i	i	.	.	.	.
CCOC(=O)C1=C(C)NC(=S)NC1c1ccc(-c2ccc(Cl)cc2)o1 (centres undefined)	-4.83*	i	i	i	i	i	i	i	i
CCOC(=O)C1CCN(C(=O)CCc2ccccc2)CC1	-7.93*	i	i	i	i	i	i	i	i
O=C(Cc1cccc(C(F)(F)F)c1)NCc1cccc(Cl)c1	i	i	i	i	i	.	.	.	.
CC1=CC(C)(C)N2C(=O)C3(C(C#N)=C(N)OC4=C3C(=O)CCC4)c3c(C)c(C)cc1c32 (centres undefined)	i	i	i	i	i	.	.	.	.
O=C(O)CCCNS(=O)(=O)/C=C/c1ccccc1	i	i	i	i	i	.	.	.	.
O=C(NCC1CCCN1S(=O)(=O)c1cccs1)c1ccc(Cl)cc1 (centres undefined)	-5.65*	i	i	i	i	i	i	i	i
CS/C(N)=N/C(=S)Nc1cccc(Cl)c1	-4.63*	i	i	i	i	i	i	i	i
OCCOCCn1c(C(CO)Nc2nc(-c3ccc(F)cc3)cs2)nc2ccccc21 (centres undefined)	i	i	i	i	i	.	.	.	.
Cc1cc2c(NC(=O)Nc3ccc(C(C)(C)C)cc3)cccc2nn1	-6.86*	i	i	i	i	78.5%*	i	i	i
COc1ccccc1N1CCN(C2CCCN(C(=O)CCN3CCCCO3)C2)CC1 (centres undefined)	i	i	i	i	i	.	.	.	.
COc1ccc(S(=O)(=O)Nc2cc3c4c(c2)CC(=O)N4CCC3)cc1C	i	i	i	i	i	.	.	.	.
CC(=O)N1CCSc2ccc(S(=O)(=O)NCCc3ccc(Cl)cc3)cc21	-4.96*	i	i	i	i	i	i	i	i
COc1ccc([N+](=O)[O-])cc1NC(=O)C(C)OC(=O)c1ccccn1 (centres undefined)	i	i	i	i	i	.	.	.	.
SMILES	MrgX1 antagonist	RGS4 block	RGS4 pot	MrgX1 ag	MrgX1 allo act	MrgX1 antag conf	HEK293 Ca flux	HEK293 Ca counter	HEK293 Ca cntr2
Cc1ccc2c(C(=O)CN3CCN(c4ccccc4)CC3)c(C)[nH]c2c1	-7.25*	i	i	i	i	i	i	i	i
O=C(c1cc(-c2ccccn2)nc2ccc(Br)cc12)N1CCN(S(=O)(=O)c2ccccc2)CC1	-6.7*	i	i	i	i	i	i	i	i
O=C(c1cc(F)c(F)cc1Cl)N1CCOCC1	i	i	i	i	i	.	.	.	.
O=C(NNC(=O)c1ccc(SCC2CCCO2)c([N+](=O)[O-])c1)c1ccc(Cl)c([N+](=O)[O-])c1 (centres undefined)	i	i	i	i	i	.	.	.	.
CCOC(=O)c1sc2nc(NC(=O)C(C)(C)C)sc2c1C	-5.06*	i	i	i	i	79.1%*	i	i	i
CCOc1ccc2ccccc2c1CNCCc1ccc(S(N)(=O)=O)cc1	-4.78*	i	i	i	i	54.5%*	i	i	i
COc1ccc(/C(C)=N/NC(=O)c2ccccc2OCc2ccccc2)c(OC)c1	i	i	i	i	i	.	.	.	.
CCOc1ccc(N(CC(=O)NC2CCCC2)S(=O)(=O)c2c(C)noc2C)cc1	-4.79*	i	i	i	i	65.2%*	i	i	i
Cc1ccc2c(c1)nnn2C1CCN(S(=O)(=O)c2ccc(C(=O)N(C)C)cc2)CC1	-7.04*	i	i	i	i	i	i	i	i
Cc1ccc(Cl)cc1N1CCN(C(=O)c2cc3c(=O)[nH]c4ccccc4c3n2C)CC1	-13.9*	i	i	i	i	36.0%*	i	i	i
Cc1cc(NC(=S)Nc2cccnc2)ccc1Br	-5.24*	i	i	i	i	85.6%*	i	i	i
